The source made the active and inactive calls. The rule behind the calls is not given here.
Experiments:
[1] = biological target: T1, Adrenergic receptor alpha-2 (Rattus norvegicus, UniProt P22086+P19328+P22909); experiment: Displacement of [3H]-RX 821002 from alpha2-AR in Sprague-Dawley rat brain membranes after 30 mins by liquid scintillation counting; assay type: cell membranes, Membrane
T1 sequence (P22086 whole entry): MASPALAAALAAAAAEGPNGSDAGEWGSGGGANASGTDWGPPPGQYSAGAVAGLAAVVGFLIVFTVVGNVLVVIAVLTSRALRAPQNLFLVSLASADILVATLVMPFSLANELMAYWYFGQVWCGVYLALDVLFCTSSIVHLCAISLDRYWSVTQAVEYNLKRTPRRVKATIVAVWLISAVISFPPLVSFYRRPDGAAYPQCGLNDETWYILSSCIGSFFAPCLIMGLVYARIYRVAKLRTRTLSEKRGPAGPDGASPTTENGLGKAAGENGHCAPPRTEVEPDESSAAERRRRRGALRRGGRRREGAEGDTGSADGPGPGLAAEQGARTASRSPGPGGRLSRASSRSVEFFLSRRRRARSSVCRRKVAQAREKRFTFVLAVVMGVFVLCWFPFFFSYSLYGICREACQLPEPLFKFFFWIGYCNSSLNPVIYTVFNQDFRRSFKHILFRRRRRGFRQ
T1 sequence (P19328 whole entry): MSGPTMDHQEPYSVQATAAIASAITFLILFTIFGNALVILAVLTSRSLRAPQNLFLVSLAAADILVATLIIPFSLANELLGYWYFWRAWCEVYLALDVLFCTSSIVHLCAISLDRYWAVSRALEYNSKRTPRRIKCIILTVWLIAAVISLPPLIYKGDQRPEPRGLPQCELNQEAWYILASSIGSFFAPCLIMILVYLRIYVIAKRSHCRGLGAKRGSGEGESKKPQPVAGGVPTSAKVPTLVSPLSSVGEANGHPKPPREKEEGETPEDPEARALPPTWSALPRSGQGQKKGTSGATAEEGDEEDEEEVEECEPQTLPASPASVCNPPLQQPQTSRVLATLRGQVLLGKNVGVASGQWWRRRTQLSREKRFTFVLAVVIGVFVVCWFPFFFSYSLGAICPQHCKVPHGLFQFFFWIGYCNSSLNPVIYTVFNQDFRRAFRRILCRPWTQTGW
T1 sequence (P22909 whole entry): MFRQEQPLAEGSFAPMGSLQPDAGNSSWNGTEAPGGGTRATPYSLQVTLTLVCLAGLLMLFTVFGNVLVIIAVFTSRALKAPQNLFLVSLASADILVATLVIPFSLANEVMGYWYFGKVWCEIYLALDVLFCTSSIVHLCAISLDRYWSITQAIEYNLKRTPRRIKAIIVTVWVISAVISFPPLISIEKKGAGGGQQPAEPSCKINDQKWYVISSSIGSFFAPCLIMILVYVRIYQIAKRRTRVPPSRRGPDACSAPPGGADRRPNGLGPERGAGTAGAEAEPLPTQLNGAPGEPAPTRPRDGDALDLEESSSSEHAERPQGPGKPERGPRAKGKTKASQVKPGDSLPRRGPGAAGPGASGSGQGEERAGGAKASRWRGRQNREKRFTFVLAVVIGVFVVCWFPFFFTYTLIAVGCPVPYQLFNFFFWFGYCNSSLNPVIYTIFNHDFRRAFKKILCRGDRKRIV
Procedure, shortened: (§1)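 Radioligand competition binding with pKi determined by displacement. I1 sites: [125I]-p-iodoclonidine on rat kidney membranes. I2 sites: [3H]-2-BFI on rat brain membranes. α2-ARs: [3H]-RX821002 on rat brain membranes.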

Nischarin = Nischarin (Rattus norvegicus, UniProt Q4G017); experiment: Displacement of [125I]-p-iodoclonidine from I1 receptor imidazoline binding site in Sprague-Dawley rat kidney cell membranes after 30 mins by liquid scintillation counting; procedure, shortened: as §1
[2] = Displacement of [3H]-2-BFI from I2 receptor imidazoline binding site in Sprague-Dawley rat brain membranes after 30 mins by liquid scintillation counting; assay type: cell membranes, Membrane; procedure, shortened: as §1
[3] = Displacement of [3H]idazoxan from I2 receptor imidazoline binding site in rabbit kidney membranes after 45 mins by […]; assay type: cell membranes, Oryctolagus cuniculus, Membrane
[4] = biological target: T1, Adrenergic receptor alpha-2; experiment: Displacement of [3H]-clonidine from alpha2-AR in rat brain cortical membranes after 45 mins by liquid scintillation counting; assay type: cell membranes
[5] = biological target: T2, Alpha-2B adrenergic receptor (Homo sapiens, UniProt P18089); experiment: Agonist activity at human alpha2b-AR expressed in CHO cells assessed as rate of acidification after 240 mins by cytosensor microphysiometric analysis; assay type: cell-based
T2 sequence (P18089 whole entry): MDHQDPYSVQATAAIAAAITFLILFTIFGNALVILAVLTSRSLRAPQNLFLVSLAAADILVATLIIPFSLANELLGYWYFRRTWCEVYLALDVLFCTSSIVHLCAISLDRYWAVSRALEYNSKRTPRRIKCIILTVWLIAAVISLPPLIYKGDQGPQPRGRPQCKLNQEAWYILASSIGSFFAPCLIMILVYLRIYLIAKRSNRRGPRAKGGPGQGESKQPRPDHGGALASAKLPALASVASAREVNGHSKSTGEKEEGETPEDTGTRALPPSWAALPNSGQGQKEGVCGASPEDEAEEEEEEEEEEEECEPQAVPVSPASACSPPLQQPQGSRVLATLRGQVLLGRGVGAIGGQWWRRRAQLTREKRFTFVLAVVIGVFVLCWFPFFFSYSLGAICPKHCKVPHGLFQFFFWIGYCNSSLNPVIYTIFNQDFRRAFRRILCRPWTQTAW
Procedure, shortened: (§2)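 Functional assay in CHO cells stably expressing a single human α2-AR subtype (α2A, α2B or α2C), read on a Cytosensor microphysiometer. Outputs are pEC50, intrinsic activity and, for antagonism, pKb. Intrinsic activity is expressed as a fraction of the full agonist (−)-noradrenaline, set at 1. Values are mean ± SEM of 3–5 separate experiments.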

[6] = biological target: T3, Alpha-2C adrenergic receptor (Homo sapiens, UniProt P18825); experiment: Agonist activity at human alpha2c-AR expressed in CHO cells assessed as rate of acidification after 240 mins by cytosensor microphysiometric analysis; assay type: cell-based; procedure, shortened: as §2
T3 sequence (P18825 whole entry): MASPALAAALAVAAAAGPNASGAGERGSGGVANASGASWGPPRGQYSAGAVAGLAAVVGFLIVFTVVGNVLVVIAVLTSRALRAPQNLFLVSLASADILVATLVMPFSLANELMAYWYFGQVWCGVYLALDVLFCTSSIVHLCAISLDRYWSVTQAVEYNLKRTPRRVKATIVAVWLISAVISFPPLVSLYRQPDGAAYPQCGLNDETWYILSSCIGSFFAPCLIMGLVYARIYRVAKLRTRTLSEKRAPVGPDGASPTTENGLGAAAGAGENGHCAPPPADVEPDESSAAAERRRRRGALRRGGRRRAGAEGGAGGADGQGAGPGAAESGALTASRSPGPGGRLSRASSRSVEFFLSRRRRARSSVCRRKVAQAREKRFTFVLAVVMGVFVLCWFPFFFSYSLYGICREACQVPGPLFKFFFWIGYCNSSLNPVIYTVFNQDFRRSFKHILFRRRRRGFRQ

[7] = biological target: T4, Alpha-2B adrenergic receptor (Homo sapiens) (UniProt P18089); experiment: Agonist activity at human alpha2b-AR expressed in CHO cells assessed as rate of acidification after 240 mins by cytosensor microphysiometric analysis relative to (-)-noradrenaline; assay type: cell-based; procedure, shortened: as §2
T4 sequence (whole entry): T2 sequence (P18089 whole entry)

[8] = biological target: T5, Alpha-2C adrenergic receptor (Homo sapiens) (UniProt P18825); experiment: Agonist activity at human alpha2c-AR expressed in CHO cells assessed as rate of acidification after 240 mins by cytosensor microphysiometric analysis relative to (-)-noradrenaline; assay type: cell-based; procedure, shortened: as §2
T5 sequence (whole entry): T3 sequence (P18825 whole entry)

[9] = biological target: T6, Alpha-2A adrenergic receptor (Homo sapiens) (UniProt P08913); experiment: Antagonist activity at human alpha2a-AR expressed in CHO cells assessed as inhibition of (-)-noradrenaline-induced acidification rate after 240 mins by cytosensor microphysiometric analysis; assay type: cell-based; procedure, shortened: as §2
T6 sequence (whole entry): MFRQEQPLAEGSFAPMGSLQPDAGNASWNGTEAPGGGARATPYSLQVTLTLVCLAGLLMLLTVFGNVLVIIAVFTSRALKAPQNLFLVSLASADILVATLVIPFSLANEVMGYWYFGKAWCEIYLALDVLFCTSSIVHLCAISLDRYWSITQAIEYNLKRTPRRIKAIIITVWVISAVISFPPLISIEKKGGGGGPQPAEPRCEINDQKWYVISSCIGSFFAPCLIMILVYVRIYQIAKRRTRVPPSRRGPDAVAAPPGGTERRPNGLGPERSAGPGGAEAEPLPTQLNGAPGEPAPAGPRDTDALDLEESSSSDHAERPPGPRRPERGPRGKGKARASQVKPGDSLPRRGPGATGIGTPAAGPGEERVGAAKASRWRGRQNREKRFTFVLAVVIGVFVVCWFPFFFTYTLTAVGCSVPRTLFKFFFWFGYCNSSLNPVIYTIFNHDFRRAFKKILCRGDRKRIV

[10] = Reduction in morphine dependence expression in CD1 mouse assessed as inhibition of naloxone-precipitated jumping at 10 mg/kg, ip administered acutely 15 mins prior to naloxone challenge relative to control; assay type: functional, organism-based
[11] = Reduction in morphine dependence expression in CD1 mouse assessed as inhibition of naloxone-precipitated rearing frequency at 5 mg/kg, ip administered acutely 15 mins prior to naloxone challenge relative to control; assay type: functional, organism-based
[12] = Reduction in morphine dependence expression in CD1 mouse assessed as inhibition of naloxone-precipitated forepaw tremor frequency at 5 mg/kg, ip administered acutely 15 mins prior to naloxone challenge relative to control; assay type: functional, organism-based
[13] = Reduction in morphine dependence expression in CD1 mouse assessed as inhibition of naloxone-precipitated teeth chattering frequency at 5 mg/kg, ip administered acutely 15 mins prior to naloxone challenge relative to control; assay type: functional, organism-based
[14] = Reduction in morphine dependence expression in CD1 mouse assessed as inhibition of naloxone-precipitated rearing frequency at 10 mg/kg, ip administered acutely 15 mins prior to naloxone challenge relative to control; assay type: functional, organism-based
[15] = Reduction in morphine dependence expression in CD1 mouse assessed as inhibition of naloxone-precipitated forepaw tremor frequency at 10 mg/kg, ip administered acutely 15 mins prior to naloxone challenge relative to control; assay type: functional, organism-based
[16] = Reduction in morphine dependence expression in CD1 mouse assessed as inhibition of naloxone-precipitated teeth chattering frequency at 10 mg/kg, ip administered acutely 15 mins prior to naloxone challenge relative to control; assay type: functional, organism-based
Mus musculus [17] = experiment: Reduction in morphine dependence acquisition in CD1 mouse assessed as inhibition of naloxone-precipitated jumping at 10 mg/kg, ip administered 15 mins prior to each morphine challenge; assay type: functional, organism-based
Procedure, shortened: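 Acquisition protocol in mice given repeated morphine. Test drug at 5 or 10 mg/kg i.p. was given 15 min before each morphine injection. Withdrawal was then precipitated with naloxone and jumping frequency counted. Data are mean ± SEM of 6–10 animals, compared with the morphine group.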

Mus musculus [18] = experiment: Reduction in morphine dependence acquisition in CD1 mouse assessed as inhibition of naloxone-precipitated rearing frequency at 5 mg/kg, ip administered 15 mins prior to each morphine challenge relative to control; assay type: functional
Procedure, shortened: (§3)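 Mice received i.p. test compound (5 or 10 mg/kg) 15 min before each of repeated morphine injections, with vehicle and morphine-only controls. Withdrawal was then precipitated with naloxone. Jumping frequency and somatic signs (rearing, forepaw tremor, teeth chattering; summed frequency) were scored and compared with the morphine group. Data are mean ± SEM of 6–10 animals.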

Mus musculus [19] = experiment: Reduction in morphine dependence acquisition in CD1 mouse assessed as inhibition of naloxone-precipitated forepaw tremor frequency at 5 mg/kg, ip administered 15 mins prior to each morphine challenge relative to control; assay type: functional; procedure, shortened: as §3
Mus musculus [20] = experiment: Reduction in morphine dependence acquisition in CD1 mouse assessed as inhibition of naloxone-precipitated teeth chattering frequency at 5 mg/kg, ip administered 15 mins prior to each morphine challenge relative to control; assay type: functional; procedure, shortened: as §3
Mus musculus [21] = experiment: Reduction in morphine dependence acquisition in CD1 mouse assessed as inhibition of naloxone-precipitated rearing frequency at 10 mg/kg, ip administered 15 mins prior to each morphine challenge relative to control; assay type: functional; procedure, shortened: as §3
Mus musculus [22] = experiment: Reduction in morphine dependence acquisition in CD1 mouse assessed as inhibition of naloxone-precipitated forepaw tremor frequency at 10 mg/kg, ip administered 15 mins prior to each morphine challenge relative to control; assay type: functional; procedure, shortened: as §3
Mus musculus [23] = experiment: Reduction in morphine dependence acquisition in CD1 mouse assessed as inhibition of naloxone-precipitated teeth chattering frequency at 10 mg/kg, ip administered 15 mins prior to each morphine challenge relative to control; assay type: functional; procedure, shortened: as §3

Chain of Nischarin (Q4G017 whole entry): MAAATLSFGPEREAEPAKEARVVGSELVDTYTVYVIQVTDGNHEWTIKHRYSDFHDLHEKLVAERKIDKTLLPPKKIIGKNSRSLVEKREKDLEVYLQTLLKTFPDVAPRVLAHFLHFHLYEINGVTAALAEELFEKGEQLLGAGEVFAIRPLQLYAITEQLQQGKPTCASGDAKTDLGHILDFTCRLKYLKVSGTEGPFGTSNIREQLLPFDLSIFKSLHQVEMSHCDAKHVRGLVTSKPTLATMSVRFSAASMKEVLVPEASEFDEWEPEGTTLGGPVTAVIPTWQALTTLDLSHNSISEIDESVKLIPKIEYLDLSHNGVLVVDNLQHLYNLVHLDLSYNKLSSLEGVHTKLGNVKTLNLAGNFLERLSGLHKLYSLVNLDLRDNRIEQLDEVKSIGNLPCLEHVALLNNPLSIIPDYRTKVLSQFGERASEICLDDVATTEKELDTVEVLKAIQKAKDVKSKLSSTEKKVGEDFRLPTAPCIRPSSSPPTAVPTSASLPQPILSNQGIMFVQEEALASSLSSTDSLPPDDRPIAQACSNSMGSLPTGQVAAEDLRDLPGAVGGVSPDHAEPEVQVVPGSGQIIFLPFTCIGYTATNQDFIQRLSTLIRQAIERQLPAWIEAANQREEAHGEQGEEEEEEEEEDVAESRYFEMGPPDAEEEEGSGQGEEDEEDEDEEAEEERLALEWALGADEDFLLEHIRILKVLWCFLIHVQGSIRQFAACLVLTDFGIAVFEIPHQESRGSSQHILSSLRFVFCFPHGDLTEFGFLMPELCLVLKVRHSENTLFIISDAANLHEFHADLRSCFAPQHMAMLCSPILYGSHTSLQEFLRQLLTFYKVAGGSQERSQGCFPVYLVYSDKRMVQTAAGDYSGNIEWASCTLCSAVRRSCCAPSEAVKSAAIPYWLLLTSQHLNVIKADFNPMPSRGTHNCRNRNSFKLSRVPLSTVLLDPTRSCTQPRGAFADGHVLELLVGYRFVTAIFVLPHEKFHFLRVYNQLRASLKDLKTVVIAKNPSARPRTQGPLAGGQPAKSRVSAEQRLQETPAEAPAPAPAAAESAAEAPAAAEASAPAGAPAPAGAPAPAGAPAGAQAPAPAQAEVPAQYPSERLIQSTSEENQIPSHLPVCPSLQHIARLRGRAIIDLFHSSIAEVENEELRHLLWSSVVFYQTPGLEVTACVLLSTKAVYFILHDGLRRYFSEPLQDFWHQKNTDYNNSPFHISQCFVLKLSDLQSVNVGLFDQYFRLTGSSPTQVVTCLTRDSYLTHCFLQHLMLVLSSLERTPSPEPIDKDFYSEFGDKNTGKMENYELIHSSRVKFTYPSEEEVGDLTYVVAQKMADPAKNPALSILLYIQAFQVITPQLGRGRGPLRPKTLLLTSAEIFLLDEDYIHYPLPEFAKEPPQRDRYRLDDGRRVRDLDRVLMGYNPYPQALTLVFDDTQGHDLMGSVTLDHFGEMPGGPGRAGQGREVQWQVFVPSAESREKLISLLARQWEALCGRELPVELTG

SMILES	pKi [1]	Ki (Nischarin) [nM]	pKi [2]	EC50 [5] [nM]	EC50 [6] [nM]	Intrinsic activity [7]	Intrinsic activity [8]	pKb [9]	other results
C(=C\c1ccccc1)/C1=NCCN1 [TRACIZOLINE]									pKi [3]: 8.72; pKi [4]: < 6
C=CCc1ccccc1/C=C/C1=NCCN1	< 6	69.2	8.3						
C=CCc1ccccc1NCC1=NCCN1	6.79	3.98	7.85	2510	158	0.5	0.8	6.77	
Cc1ccccc1/C=C/C1=NCCN1	< 6	17.8	9.11						inhibition [10]: 90%; inhibition [11]: 50%; inhibition [12]: 50%; inhibition [13]: 50%; inhibition [14]: 50%; inhibition [15]: 50%; inhibition [16]: 50%; inhibition (Mus musculus [17]): Active; inhibition in vivo at 5 mg/kg (Mus musculus [18]): 34%; inhibition in vivo at 5 mg/kg (Mus musculus [19]): 34%; inhibition in vivo at 5 mg/kg (Mus musculus [20]): 34%; inhibition in vivo at 10 mg/kg (Mus musculus [21]): 46%; inhibition in vivo at 10 mg/kg (Mus musculus [22]): 46%; inhibition in vivo at 10 mg/kg (Mus musculus [23]): 46%

Further lines, with some results ahead:

pKi [1]	Ki (Nischarin) [nM]	pKi [2]	EC50 [5] [nM]	EC50 [6] [nM]	Intrinsic activity [7]	Intrinsic activity [8]	pKb [9]	SMILES	other results
< 6	97.7	8.08						C(=C\c1ccccc1-c1ccccc1)/C1=NCCN1	
6.75	8.32	7.29	4570	115	0.55	0.75	6.71	CCCc1ccccc1NCC1=NCCN1	
